From ChEMBL document CHEMBL1123278, “Synthesis and dopaminergic activity of trans-6-methyl-7a,8,9,10,11,11a-hexahydro-7H-pyrrolo[3,2,1-gh]- 4,7-phenanthroline and trans-1,2,3,4,4a,5,6,10b-octahydro-4,7-phenanthroline derivatives” (J Med Chem, 1986)

Key:
Rattus norvegicus [1] = assay: Dopaminergic activity, ability to lower serum prolactin levels after intraperitoneal administration of compound (50.0 mg/kg); type: functional, organism-based
Method in brief: (§1)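 Adult male Wistar rats (250–300 g) were caged singly with food and water ad libitum. Each rat got reserpine pretreatment, 2.5 mg/rat ip (2.5 mg/mL), 18 h before the drug. Drugs were dissolved in distilled water at 1 mL/kg ip; saline controls were run. Serum (100 µL, duplicate) was assayed by NIADDK prolactin RIA, expressed as ng RP3/mL. Results were given as % inhibition versus controls, mean ± standard error, 5–10 rats/group.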

Rattus norvegicus [2] = assay: Compound was tested for inhibiting prolactin release at the 50.0 mg/kg dose levels; type: functional; method in brief: as §1
[3] = Compound was evaluated for its acute toxicity in rat; type: organism-based; settings: in vivo
Method in brief: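 Male Wistar rats (200–250 g), 50 per substance, given single ip doses at five dose levels with 10 rats per dose. Deaths were followed for up to 14 days. LD50 was estimated by the Weil method, with 95% confidence limits.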

Rattus norvegicus [4] = assay: Dopaminergic activity, ability to lower serum prolactin levels after intraperitoneal administration of compound (103.3 mg/kg); type: functional, organism-based; method in brief: as §1
Rattus norvegicus [5] = assay: Compound was tested for inhibiting prolactin release at the 103.3 mg/kg dose levels; type: functional; method in brief: as §1
Rattus norvegicus [6] = assay: Dopaminergic activity, ability to lower serum prolactin levels after intraperitoneal administration of compound (0.001 mg/kg) in rats; type: functional, organism-based; method in brief: as §1
Rattus norvegicus [7] = assay: Compound was tested for the percent prolactin inhibiting activity at the 0.1 mg/kg dose levels; type: functional
Method in brief: (§2)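 Adult male Wistar rats (250-300 g), individually caged, food and water ad libitum, pretreated ip with reserpine 2.5 mg/rat 18 h before dosing to keep prolactin high. Single ip dose in distilled water (1 mL per kg); controls received isotonic saline. Serum prolactin measured by radioimmunoassay in duplicate, 100 μL serum, as ng rat prolactin RP3/mL; % inhibition versus saline controls.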

Rattus norvegicus [8] = assay: Compound was tested for the percent prolactin inhibiting activity at the 0.001 mg/kg dose levels; type: functional; method in brief: as §2
Rattus norvegicus [9] = assay: Dopaminergic activity, ability to lower serum prolactin levels after intraperitoneal administration of compound (0.1 mg/kg) in rats; type: functional, organism-based; method in brief: as §1
Rattus norvegicus [10] = assay: Dopaminergic activity, ability to lower serum prolactin levels after intraperitoneal administration of compound (0.01 mg/kg) in rats; type: functional, organism-based; method in brief: as §1
Rattus norvegicus [11] = assay: Compound was tested for the percent prolactin inhibiting activity at the 0.01 mg/kg dose levels; type: functional; method in brief: as §2
Rattus norvegicus [12] = assay: Dopaminergic activity, ability to lower serum prolactin levels after intraperitoneal administration of compound (34.7 mg/kg); type: functional, organism-based; method in brief: as §1
Rattus norvegicus [13] = assay: Compound was tested for inhibiting prolactin release at the 8.33 mg/kg dose levels; type: functional; method in brief: as §1
Rattus norvegicus [14] = assay: Compound was tested for inhibiting prolactin release at the 4.165 mg/kg dose levels; type: functional; method in brief: as §1
Rattus norvegicus [15] = assay: Dopaminergic activity, ability to lower serum prolactin levels after intraperitoneal administration of compound (8.33 mg/kg); type: functional, organism-based; method in brief: as §1
Rattus norvegicus [16] = assay: Compound was tested for inhibiting prolactin release at 0.833 mg/kg dose levels; type: functional; method in brief: as §1
Rattus norvegicus [17] = assay: Dopaminergic activity, ability to lower serum prolactin levels after intraperitoneal administration of compound (4.165 mg/kg); type: functional, organism-based; method in brief: as §1
Rattus norvegicus [18] = assay: Dopaminergic activity, ability to lower serum prolactin levels after intraperitoneal administration of compound (0.833 mg/kg); type: functional, organism-based; method in brief: as §1
Rattus norvegicus [19] = assay: Dopaminergic activity, ability to lower serum prolactin levels after intraperitoneal administration of compound (0.456 mg/kg); type: functional, organism-based; method in brief: as §1
Rattus norvegicus [20] = assay: Compound at the 4.56 mg/kg dose levels was evaluated for its ability to lower serum prolactin levels 6 hr after intraperitoneal administration; type: functional, organism-based; set-up: dose 4.56 mg/kg
Method in brief: (§3)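 Time course in reserpine-pretreated male Wistar rats (250–300 g), given reserpine 2.5 mg/rat ip 18 h before dosing. The drug was given ip in distilled water (1 mL/kg), and rats were killed 1, 3 or 6 h later, with saline controls at each time. Serum prolactin was measured by duplicate NIADDK RIA (ng RP3/mL) and reported as % inhibition versus controls, mean ± standard error, 6–10 rats/group.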

Rattus norvegicus [21] = assay: Compound was tested for inhibiting prolactin release at the 4.56 mg/kg dose levels 3h after ip administration; type: functional; settings: route intraperitoneal; method in brief: as §3
Rattus norvegicus [22] = assay: Compound was tested for inhibiting prolactin release at the 4.56 mg/kg dose levels 6 hr after ip administration; type: functional; settings: route intraperitoneal; method in brief: as §3
Rattus norvegicus [23] = assay: Compound was tested for inhibiting prolactin release at the 0.0456 mg/kg dose levels; type: functional; method in brief: as §1
Rattus norvegicus [24] = assay: Compound was tested for inhibiting prolactin release at the 0.456 mg/kg dose levels; type: functional; method in brief: as §1
Rattus norvegicus [25] = assay: Dopaminergic activity, ability to lower serum prolactin levels after intraperitoneal administration of compound (0.0456 mg/k); type: functional, organism-based; method in brief: as §1
Rattus norvegicus [26] = assay: Dopaminergic activity, ability to lower serum prolactin levels 1 hr after intraperitoneal administration of compound (4.56 mg/kg); type: functional, organism-based; method in brief: as §3
Rattus norvegicus [27] = assay: Compound at the 4.56 mg/kg dose levels was evaluated for its ability to lower serum prolactin levels 3h after intraperitoneal administration; type: functional, organism-based; set-up: dose 4.56 mg/kg; method in brief: as §3
Rattus norvegicus [28] = assay: Compound was tested for inhibiting prolactin release at the 4.56 mg/kg dose levels 1 hr after ip administration; type: functional; settings: route intraperitoneal; method in brief: as §3
Rattus norvegicus [29] = assay: Dopaminergic activity, ability to lower serum prolactin levels after intraperitoneal administration of compound (11.2 mg/kg) in rats; type: functional, organism-based; method in brief: as §1

Structure (SMILES): CN1CCC[C@H]2c3cccnc3CC[C@H]21
- Level (Rattus norvegicus [1]): 14.3 ng/mL
- inhibition in vivo at 50 mg/kg (Rattus norvegicus [2]): 14.3%
- LD50 [3]: 200 mg/kg

Structure (SMILES): CCCN1CCC[C@@H]2c3cccn4cc(C)c(c34)C[C@H]21
- Level (Rattus norvegicus [4]): 10.2 ng/mL
- inhibition in vivo at 103.3 mg/kg (Rattus norvegicus [5]): 38.9%
- LD50 [3]: 413 mg/kg

Structure (SMILES): CC(C)C[C@H]1C(=O)N2CCC[C@H]2[C@]2(O)O[C@](NC(=O)[C@@H]3C=C4c5cccc6[nH]c(Br)c(c56)C[C@H]4N(C)C3)(C(C)C)C(=O)N12 [BROMOCRIPTINE]
- Level (Rattus norvegicus [6]): 12.7 ng/mL
- inhibition in vivo at 0.1 mg/kg (Rattus norvegicus [7]): 90.4%
- inhibition in vivo at 0.001 mg/kg (Rattus norvegicus [8]): 23.9%
- Level (Rattus norvegicus [9]): 1.6 ng/mL
- Level (Rattus norvegicus [10]): 6.6 ng/mL
- inhibition in vivo at 0.01 mg/kg (Rattus norvegicus [11]): 60.4%

Structure (SMILES): CCCN1CCC[C@H]2c3cccnc3CC[C@H]21
- Level (Rattus norvegicus [12]): 19.3 ng/mL
- LD50 [3]: 139 mg/kg

Structure (SMILES): CCN1CCC[C@@H]2c3cccn4cc(C)c(c34)C[C@H]21
- inhibition in vivo at 8.33 mg/kg (Rattus norvegicus [13]): 80.2%
- inhibition in vivo at 4.165 mg/kg (Rattus norvegicus [14]): 71.3%
- Level (Rattus norvegicus [15]): 3.3 ng/mL
- inhibition in vivo at 0.833 mg/kg (Rattus norvegicus [16]): 34.7%
- Level (Rattus norvegicus [17]): 4.7 ng/mL
- Level (Rattus norvegicus [18]): 10.9 ng/mL
- LD50 [3]: 228 mg/kg

Structure (SMILES): CCCN1CCC[C@@H]2c3cccnc3CC[C@H]21
- Level (Rattus norvegicus [19]): 8.8 ng/mL
- Level (Rattus norvegicus [20]): 9.6 ng/mL
- inhibition in vivo at 4.56 mg/kg (Rattus norvegicus [21]): 70%
- inhibition in vivo at 4.56 mg/kg (Rattus norvegicus [22]): 41.8%
- inhibition in vivo at 0.0456 mg/kg (Rattus norvegicus [23]): 27.5%
- inhibition in vivo at 0.456 mg/kg (Rattus norvegicus [24]): 47.3%
- Level (Rattus norvegicus [25]): 12.1 ng/mL
- Level (Rattus norvegicus [26]): 2.5 ng/mL
- LD50 [3]: 183 mg/kg
- Level (Rattus norvegicus [27]): 4.6 ng/mL
- inhibition in vivo at 4.56 mg/kg (Rattus norvegicus [28]): 85%

Structure (SMILES): Cc1cn2cccc3c2c1C[C@@H]1[C@@H]3CCCN1C
- Level (Rattus norvegicus [29]): 18.9 ng/mL
- LD50 [3]: 45 mg/kg
